Source: ChEMBL document CHEMBL1123135, “Substituent effects on the bioactivation of 2-(N-hydroxyacetamido)fluorenes by N-arylhydroxamic acid N,O-acyltransferase” (J Med Chem, 1985)

Legend:
[1] = Observed log rate of methylthio adduct formation; format: ADME
Outline: (§1)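 Hamster liver 105000g cytosol AHAT was taken as the 35–50% ammonium sulfate fraction (2–3-fold purified). Incubation (1.0 mL, pH 6.8 sodium phosphate) held 0.8 μmol NAD⁺, 10 μmol N-acetyl-L-[¹⁴C-CH₃]methionine, 1 mg enzyme and 1 μmol hydroxamic acid, for 10 min at 37 °C in air. Ether wash and 90 °C/45 min heating were followed by benzene–alkane extraction and scintillation counting. Heat-denatured enzyme blanks were subtracted; N = 3.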

Hamster = experiment: Rate of methylthio adduct formation catalyzed by partially purified hamster hepatic enzyme per mg protein per 10 min; format: ADME; conditions: cricetinae, in vitro; outline: as §1

Work on `CC(=O)N(O)c1ccc2c(c1)Cc1ccccc1-2` yielded a Log rate [1] of 0.87 and a Rate (Hamster) of 7.5 nmol/mg/10 min.
For `CCCCOc1ccc2c(c1)Cc1cc(N(O)C(C)=O)ccc1-2`, the Rate (Hamster) was 0 nmol/mg/10 min.
Work on `CC(=O)c1ccc2c(c1)Cc1cc(N(O)C(C)=O)ccc1-2` yielded a Log rate [1] of 1.79 and a Rate (Hamster) of 61 nmol/mg/10 min.
Work on `CC(=O)N(O)c1ccc2c(c1)Cc1cc(F)ccc1-2` yielded a Log rate [1] of 1.18 and a Rate (Hamster) of 15.2 nmol/mg/10 min.
With `CC(=O)N(O)c1ccc2c(c1)Cc1cc(I)ccc1-2` the Log rate [1] was 0.37 and the Rate (Hamster) was 2.4 nmol/mg/10 min.
For `CC(=O)N(O)c1ccc2c(c1)Cc1cc(Br)ccc1-2`, the Log rate [1] was 1.02 and the Rate (Hamster) was 10.5 nmol/mg/10 min.
`COc1ccc2c(c1)Cc1cc(N(O)C(C)=O)ccc1-2` gave a Log rate [1] of 0.09 and a Rate (Hamster) of 1.2 nmol/mg/10 min.
Compound `CC(=O)N(O)c1ccc2c(c1)Cc1cc(C#N)ccc1-2` has a Log rate [1] of 1.4 and a Rate (Hamster) of 24.9 nmol/mg/10 min.
